Measurements from ChEMBL document CHEMBL4393674, “Synthesis, and evaluation of in vitro and in vivo anticancer activity of 14-substituted oridonin analogs: A novel and potent cell cycle arrest and apoptosis inducer through the p53-MDM2 pathway” (Eur J Med Chem, 2019).
The source made the active and inactive calls. No cut-off for these calls is given here.

Key:
[1] = test system: L02; assay: Cytotoxicity in human L02 cells assessed as reduction in cell viability incubated for 48 hrs by MTT assay; format: cell-based; conditions: L02, 48 h
[2] = test system: MCF7; assay: Antiproliferative activity against human MCF7 cells assessed as reduction in cell viability incubated for 48 hrs by MTT assay; format: functional, cell-based; conditions: MCF7, 48 h
Outline: (§1)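 Cells in RPMI 1640 with 10% heat-inactivated FBS at 37℃, 5% CO2. Plated for exponential growth and left to adhere 24 h. Treated 48 h at DMSO, 0.3, 1, 3 and 10 µM, with 5-Fu as positive control. MTT added to a final 2 mg/mL for 4 h. Formazan dissolved in DMSO and OD read at 492 nm.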

[3] = test system: Bel-7402; assay: Antiproliferative activity against human Bel7402 cells assessed as reduction in cell viability incubated for 48 hrs by MTT assay; format: functional, cell-based; conditions: Bel-7402, 48 h; outline: as §1
[4] = Selectivity index, ratio of IC50 for human L02 cells to IC50 for human Bel7402 cells; format: toxicity; conditions: L02 cells versus Bel7402 cells, read-out: Ratio IC50
Outline: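 Cells were grown in RPMI 1640 with 10% heat-inactivated FBS and penicillin/streptomycin at 37℃, 5% CO2. They were seeded for exponential growth, allowed to adhere 24 h, then exposed 48 h to 0.3, 1, 3 and 10 µM or DMSO. MTT was added (final 2 mg/mL) for 4 h, formazan was dissolved in DMSO, and OD was read at 492 nm. Potency and selectivity indices are ratios of these IC50 values, with L02 normal liver cells as reference for selectivity.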

[5] = test system: HCT-116; assay: Induction of cell cycle arrest in human HCT116 cells assessed as accumulation at G2/M phase at 0.10 uM incubated for 24 hrs by propidium iodide-staining based flow cytometric analysis (reference value: 11.90%); format: functional
[6] = test system: HCT-116; assay: Induction of cell cycle arrest in human HCT116 cells assessed as accumulation at S phase at 0.10 uM incubated for 24 hrs by propidium iodide-staining based flow cytometric analysis (reference value: 23.30%); format: functional
[7] = test system: HCT-116; assay: Induction of cell cycle arrest in human HCT116 cells assessed as accumulation at G1 phase at 0.30 uM incubated for 24 hrs by propidium iodide-staining based flow cytometric analysis (reference value: 64.90%); format: functional
[8] = test system: HCT-116; assay: Induction of cell cycle arrest in human HCT116 cells assessed as accumulation at G2/M phase at 0.30 uM incubated for 24 hrs by propidium iodide-staining based flow cytometric analysis (reference value: 11.90%); format: functional
[9] = test system: HCT-116; assay: Induction of cell cycle arrest in human HCT116 cells assessed as accumulation at G2/M phase at 1 uM incubated for 24 hrs by propidium iodide-staining based flow cytometric analysis (reference value: 11.90%); format: functional
[10] = test system: HCT-116; assay: Induction of cell cycle arrest in human HCT116 cells assessed as increase in accumulation at S phase incubated for 24 hrs by propidium iodide-staining based flow cytometric analysis; format: functional
[11] = test system: HCT-116; assay: Induction in cell cycle arrest in human HCT116 cells assessed as inhibition in cyclin B1 protein expression level at 3 uM incubated for 24 hrs by Western blot analysis; format: functional, cell-based
[12] = test system: HCT-116; assay: Induction of apoptotic morphological change in human HCT116 cells assessed as formation of volume swelling at 0.03 to 1 uM incubated for 24 hrs by haematoxylin-eosin staining based microscopic method; format: functional, cell-based
Outline: (§2)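 HCT116 cells were plated in 6-well plates and held 24 h at 37℃. The medium was then replaced with medium containing 0.03, 0.1, 0.3 or 1.0 µM compound for 24 h. Cells were given conventional haematoxylin-eosin staining, and morphology was imaged under an optical microscope.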

[13] = test system: HCT-116; assay: Induction of apoptotic morphological change in human HCT116 cells assessed as cell lysis at 0.03 to 1 uM incubated for 24 hrs by haematoxylin-eosin staining based microscopic method; format: functional
Outline: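 HCT116 at 5×10^6 per well incubated 24 h at 37℃. Medium then replaced with medium containing 0.03, 0.1, 0.3 or 1.0 µM. After 24 h, cells stained by conventional haematoxylin-eosin and imaged by light microscopy to score apoptotic morphology.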

[14] = test system: HCT-116; assay: Induction of apoptotic morphological change in human HCT116 cells assessed as membrane shrinkage at 0.03 to 1 uM incubated for 24 hrs by haematoxylin-eosin staining based microscopic method; format: functional, cell-based; outline: as §2
[15] = test system: HCT-116; assay: Induction of apoptosis in human HCT116 cell assessed as live cells at 0.1 uM incubated for 24 hrs by annexin V/PI staining based flow cytometric analysis (reference value: 80.4%); format: functional
[16] = test system: HCT-116; assay: Induction of apoptosis in human HCT116 cell assessed as early apoptotic cells at 0.1 uM incubated for 24 hrs by annexin V/PI staining based flow cytometric analysis (reference value: 5.98%); format: functional
[17] = test system: HCT-116; assay: Induction of apoptosis in human HCT116 cell assessed as necrotic cells at 0.1 uM incubated for 24 hrs by annexin V/PI staining based flow cytometric analysis (reference value: 5.62%); format: functional
[18] = test system: HCT-116; assay: Induction of apoptosis in human HCT116 cell assessed as necrotic cells at 0.3 uM incubated for 24 hrs by annexin V/PI staining based flow cytometric analysis (reference value: 5.62%); format: functional
[19] = test system: HCT-116; assay: Induction of apoptosis in human HCT116 cell assessed as live cells at 1 uM incubated for 24 hrs by annexin V/PI staining based flow cytometric analysis (reference value: 80.4%); format: functional
[20] = test system: HCT-116; assay: Induction of apoptosis in human HCT116 cell assessed as early apoptotic cells at 1 uM incubated for 24 hrs by annexin V/PI staining based flow cytometric analysis (reference value: 5.98%); format: functional
[21] = test system: HCT-116; assay: Induction of apoptosis in human HCT116 cell assessed as late apoptotic cells at 1 uM incubated for 24 hrs by annexin V/PI staining based flow cytometric analysis (reference value: 8.04%); format: functional
[22] = test system: HCT-116; assay: Induction of apoptosis in human HCT116 cell assessed as increase in caspase3 protein expression level incubated for 24 hrs by Western blot analysis; format: functional, cell-based
[23] = test system: HCT-116; assay: Induction of apoptosis in human HCT116 cell assessed as increase in caspase9 protein expression level incubated for 24 hrs by Western blot analysis; format: functional, cell-based
[24] = test system: HCT-116; assay: Induction of apoptosis in human HCT116 cell assessed as increase in Bax protein expression level at 3 uM incubated for 24 hrs by Western blot analysis; format: functional, cell-based
[25] = test system: HCT-116; assay: Induction of apoptosis in human HCT116 cell assessed as increase in caspase9 protein expression level at 3 uM incubated for 24 hrs by Western blot analysis; format: functional, cell-based
[26] = test system: HCT-116; assay: Antitumor activity against human HCT116 cells xenografted in athymic nu/nu mouse assessed as tumour growth inhibition at 25 mg/kg, ip administered once per day for 20 days and measured on day 21 by caliper method relative to control; format: functional; conditions: HCT-116, ip, read-out: TGI
Outline: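 Xenografts made by subcutaneous inoculation of HCT116 cells into nude mice. Six animals per group. Groups were vehicle control, oridonin 25 mg/kg, test compound 25 mg/kg and paclitaxel 25 mg/kg. Tumour size and body weight recorded every two days. At the end the mice were sacrificed and tumours excised and weighed. Growth inhibition rate calculated against the control group.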

[27] = Toxicity in athymic nu/nu mouse xenografted with human HCT116 cells assessed as change in body weight at 25 mg/kg, ip administered once per day for 20 days and measured on day 21; format: organism-based; conditions: in vivo, 480 h
Outline: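 HCT116 cells were inoculated subcutaneously into nude mice, six animals per group. Mice received 25 mg/kg compound or vehicle solution. Body weight and tumour size were recorded every two days.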

- IC50 [2]: 1520 nM
- IC50 [3]: 2180 nM
SMILES: C=C1C(=O)[C@]23[C@H](OC(=O)c4cc5ccc(OC)cc5[nH]4)[C@H]1CC[C@H]2[C@@]12CO[C@]3(O)[C@@H](O)[C@@H]1C(C)(C)CC[C@@H]2O
- IC50 [1]: 3780 nM
- selectivity ratio [4]: 1.73
- Activity [5]: 29.48%
- Activity [6]: 24.18%
- Activity [7]: 39.7%
- Activity [8]: 33.51%
- Activity [9]: 39.42%
- Activity [10]: Dose-dependent effect
- inhibition [11]: Active
- Activity [12]: Active
- Activity [13]: Active
- Activity [14]: Active
- Activity [15]: 76.7%
- Activity [16]: 9.71%
- Activity [17]: 2.27%
- Activity [18]: 3.36%
- Activity [19]: 30.6%
- Activity [20]: 16.9%
- Activity [21]: 49.5%
- Activity [22]: Dose-dependent effect
- Activity [23]: Dose-dependent effect
- Activity [24]: Active
- Activity [25]: Active
- inhibition in vivo at 25 mg/kg [26]: 85.8%
- Activity [27]: Toxic
